The values below come from ChEMBL document CHEMBL1811802, “Synthesis and significant cytostatic activity of 7-hetaryl-7-deazaadenosines” (J Med Chem, 2011).

As a reminder, the GI50 is the concentration giving 50% growth inhibition. The low end stands for more potent growth inhibition, the high end for less potent growth inhibition. For orientation: IC50 means the point on the concentration scale where inhibition reaches its midpoint.

Each structure is given as a SMILES string.

One assay deals with A549. The experiment in a line: Cytostatic activity against human A549 cells after 5 days by SRB assay. In kind it is functional. The settings on record: A549, 120 h. Summed up:
(§1)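 Cells seeded per line density, overnight at 37 °C; day-zero plate TCA-fixed. 5-fold serial dilutions added, 5-day incubation; TCA fixation, 0.057% SRB in 1% acetic acid 30 min, dye dissolved in 10 mM Tris pH 10.5, A500. Growth relative to day-zero and untreated; GIC50 from sigmoidal dose–response fit; mean of two independent experiments.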
In general terms: In SRB staining, fixed cells bind dye roughly in proportion to their protein.

In the next assay the test system is NCI-H23. Kind of assay: Cytostatic activity against human NCI-H23 cells after 5 days by SRB assay. In kind it is functional. The following applies: NCI-H23, 120 h. Summed up: as §1
A further assay has as its system DU-145. Kind of assay: Cytostatic activity against human DU145 cells after 5 days by SRB assay. In kind it is functional. The following applies: DU-145, 120 h. Summed up: as §1
Assay [1] has as its system PC-3. Kind of assay: Cytostatic activity against human PC3 cells after 5 days by SRB assay. In kind it is functional. The settings on record: PC-3, 120 h. Summed up:
as §1

The subject of assay [2] is HCT-116. The experiment in a line: Cytostatic activity against human HCT116 cells after 5 days by SRB assay. In kind it is functional. The following applies: HCT-116, 120 h. A digest of the protocol: as §1
Assay [3] can be described thus: Cytostatic activity against human Hs578 cells after 5 days by SRB assay. In kind it is functional. The following applies: Hs578, 120 h. Summed up: as §1
For assay [4], the system named is BT-549. Kind of assay: Cytostatic activity against human BT549 cells after 5 days by SRB assay. In kind it is functional. The settings on record: BT-549, 120 h. Summed up: as §1
The subject of the next assay is MT4. Kind of assay: Cytostatic activity against human MT4 cells after 5 days by SRB assay. In kind it is functional. The following applies: MT4, 120 h.
The next assay has as its system HL-60. Kind of assay: Cytotoxicity against human HL60 cells after 3 days by XTT assay. In kind it is functional, cell-based. The following applies: HL-60, 72 h. Summed up:
(§2)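 Suspension-grown cell lines, 3-day compound incubation; viability read by XTT metabolic assay; IC50 averaged from four independent experiments.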
In general terms: Tetrazolium dyes change colour on reduction, which living cells bring about.

The nature of assay [5]: Cytotoxicity against human HeLaS3 cells after 3 days by XTT assay. In kind it is functional, cell-based. The settings on record: HeLa S3, 72 h. Summed up: as §2
The subject of a further assay is CCRF-CEM. Kind of assay: Cytotoxicity against human CCRF-CEM cells after 3 days by XTT assay. In kind it is functional, cell-based. The settings on record: 72 h. A digest of the protocol:
as §2

For a further assay, the target named is Adenosine kinase (Homo sapiens, UniProt P55263). Kind of assay: Inhibition of human ADK using [3H]-adenosine by scintillation counting.
Adenosine kinase, sequence (P55263 whole entry): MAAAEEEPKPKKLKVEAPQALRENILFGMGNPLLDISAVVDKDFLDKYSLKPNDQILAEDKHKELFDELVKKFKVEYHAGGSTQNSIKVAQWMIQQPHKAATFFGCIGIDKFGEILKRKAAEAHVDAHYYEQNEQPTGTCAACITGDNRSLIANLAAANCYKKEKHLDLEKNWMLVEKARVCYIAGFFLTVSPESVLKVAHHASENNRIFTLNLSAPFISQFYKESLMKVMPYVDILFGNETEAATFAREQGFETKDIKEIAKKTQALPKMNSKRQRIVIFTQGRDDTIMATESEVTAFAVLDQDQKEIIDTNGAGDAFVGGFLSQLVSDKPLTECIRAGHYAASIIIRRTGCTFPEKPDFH
Assay [6] concerns K562. Kind of assay: Cytotoxicity against human K562 cells after 3 days by MTT assay. In kind it is functional, cell-based. The settings on record: K562, 72 h.
Assay [7] relates to K562. Kind of assay: Cytotoxicity against human paclitaxel resistant K562 cells after 3 days by MTT assay. In kind it is functional, cell-based. The following applies: K562, 72 h.
The subject of a further assay is BV-173. The experiment in a line: Cytotoxicity against human BV173 cells after 3 days by MTT assay. In kind it is functional, cell-based. The following applies: BV-173, 72 h.
Assay [8] in a line: Cytotoxicity against human CEM-DNR-bulk cells after 3 days by MTT assay. In kind it is functional, cell-based. The settings on record: 72 h.
Another assay relates to L1210. Kind of assay: Cytotoxicity against mouse L1210 cells after 3 days by MTT assay. In kind it is functional, cell-based. The following applies: L1210, 72 h.
The subject of another assay is EL4. Kind of assay: Cytotoxicity against mouse EL4 cells after 3 days by MTT assay. In kind it is functional, cell-based. The settings on record: EL4, 72 h.
The subject of another assay is MCF7. Kind of assay: Cytotoxicity against human MCF7 cells after 3 days by MTT assay. The following applies: MCF7, 72 h. In kind it is functional, cell-based.
Assay [9] concerns BT-549. The experiment in a line: Cytotoxicity against human BT549 cells after 3 days by MTT assay. The settings on record: BT-549, 72 h. In kind it is functional, cell-based.
Another assay relates to MDA-MB-231. Kind of assay: Cytotoxicity against human MDA-MB-231 cells after 3 days by MTT assay. In kind it is functional, cell-based. The following applies: MDA-MB-231, 72 h.
The next assay deals with SK-N-AS. The experiment in a line: Cytotoxicity against human SK-N-AS cells after 3 days by MTT assay. In kind it is functional, cell-based. The following applies: 72 h.
Assay [10] in a line: Cytotoxicity against human U87MG cells after 3 days by MTT assay. In kind it is functional, cell-based, U-87MG ATCC. The settings on record: U-87 MG, 72 h.
Another assay concerns C6. The experiment in a line: Cytotoxicity against rat C6 cells after 3 days by MTT assay. In kind it is functional, cell-based. The following applies: C6, 72 h.
In a further assay the test system is HT-29. Kind of assay: Cytotoxicity against human HT-29 cells after 3 days by MTT assay. In kind it is functional, cell-based. The settings on record: HT-29, 72 h.
Assay [11] concerns HCT-116. The experiment in a line: Cytotoxicity against human HCT116 cells after 3 days by MTT assay. The following applies: HCT-116, 72 h. In kind it is functional, cell-based.
In the next assay the test system is CT26. Kind of assay: Cytotoxicity against mouse CT26 cells after 3 days by MTT assay. In kind it is functional, cell-based. The settings on record: CT26, 72 h.
Assay [12] deals with PC-3. The experiment in a line: Cytotoxicity against human PC3 cells after 3 days by MTT assay. In kind it is functional, cell-based. The settings on record: PC-3, 72 h.
The test system of another assay is LNCaP. The experiment in a line: Cytotoxicity against human LNCAP cells after 3 days by MTT assay. The following applies: 72 h. In kind it is functional, cell-based.
In another assay the test system is MAT-Ly-Lu. Kind of assay: Cytotoxicity against rat MAT-LyLu cells after 3 days by MTT assay. In kind it is functional, cell-based. The settings on record: 72 h.
Assay [13] can be described thus: Cytotoxicity against human NCI-H146 cells after 3 days by MTT assay. The settings on record: NCI-H146, 72 h. In kind it is functional, cell-based.
Assay [14] is described as follows: Cytotoxicity against human MES-SA cells after 3 days by MTT assay. The following applies: 72 h. In kind it is functional, cell-based.
For a further assay, the system named is HeLa. Kind of assay: Cytotoxicity against human HeLa cells after 3 days by MTT assay. In kind it is functional, cell-based. The following applies: 72 h.
A further assay relates to SK-OV-3. The experiment in a line: Cytotoxicity against human SKOV3 cells after 3 days by MTT assay. In kind it is functional, cell-based. The settings on record: SK-OV-3, 72 h.
In a further assay the test system is SK-MEL-2. The experiment in a line: Cytotoxicity against human SK-MEL-2 cells after 3 days by MTT assay. In kind it is functional, cell-based. The settings on record: SK-MEL-2, 72 h.
Another assay relates to HPAC. Kind of assay: Cytotoxicity against human HPAC cells after 3 days by MTT assay. In kind it is functional, cell-based. The settings on record: 72 h.
Assay [15] in a line: Cytotoxicity against mouse P388D1 cells after 3 days by MTT assay. In kind it is functional, cell-based. The following applies: P388D1, 72 h.
A further assay relates to BJ. The experiment in a line: Cytotoxicity against human BJ cells after 3 days by MTT assay. The following applies: 72 h. In kind it is cell-based.
Assay [16] is described as follows: Inhibition of RNA polymerase 2 in human HeLaScribe nuclear extracts after 1 hr. The settings on record: read-out: IC50. Summed up: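 HeLaScribe nuclear extract transcription with CMV(+) template DNA, 3 mM MgCl2, 400 μM CTP/GTP/UTP, 25 μM [33P]ATP. Inhibitor preincubated 5 min at 30 °C, then 1 h at 30 °C. Products run on 6% urea–polyacrylamide gel; full-length transcript quantified; IC50 is 50% product decrease.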

Another assay relates to HCT-15. Kind of assay: Cytostatic activity against human HCT15 cells after 5 days by SRB assay. In kind it is functional. The following applies: HCT-15, 120 h. Summed up:
as §1

With `Nc1ncnc2c1c(-c1ccsc1)cn2[C@@H]1O[C@H](CO)[C@@H](O)[C@H]1O`, the GI50 was found to be 16 nM in the assay with A549; 73 nM in the assay on NCI-H23; 97 nM in the assay with DU-145; 1320 nM with PC-3 [1]; 7 nM in the assay with HCT-116 [2]; 50 nM in assay [3]. The concentration for 50% growth inhibition (GI50) in the assay on BT-549 [4] stood at 28 nM; with MT4, 124 nM. Besides, the IC50 in the assay with HL-60 is 6620 nM; in assay [5], 60 nM; with CCRF-CEM, 110 nM; on Adenosine kinase, above 5000 nM; with K562 [6] it was 67 nM; with K562 [7], 93 nM. The IC50 in the assay with BV-173 is 29 nM; in [8], 110 nM; with L1210, 199 nM; in the assay on EL4, above 10000 nM; with MCF7, 7250 nM; in the assay with BT-549 [9] it was 120 nM. Further, the IC50 was 82 nM in the assay on MDA-MB-231; above 10000 nM in the assay on SK-N-AS; above 10000 nM in assay [10]; 8290 nM in the assay on C6; 184 nM with HT-29; 194 nM in the assay on HCT-116 [11]. For the same compound, the half-inhibitory concentration (IC50) in the assay on CT26 is 225 nM; with PC-3 [12] it was above 10000 nM; in the assay with LNCaP, 68 nM; in the assay on MAT-Ly-Lu, 525 nM; in assay [13] it was above 10000 nM; in assay [14], 76 nM. The IC50 in the assay with HeLa is 124 nM; with SK-OV-3, above 10000 nM; in the assay with SK-MEL-2 it was above 10000 nM; with HPAC it was 110 nM; in [15], 76 nM; with BJ, above 10000 nM.

On to `Nc1ncnc2c1c(-c1ccsc1)cn2[C@@H]1O[C@H](COP(=O)(O)OP(=O)(O)OP(=O)(O)O)[C@@H](O)[C@H]1O`, for which the IC50 in assay [16] came out at 91000 nM.

With `Nc1ncnc2c1ccn2[C@@H]1O[C@H](COP(=O)(O)OP(=O)(O)OP(=O)(O)O)[C@@H](O)[C@H]1O` [TUBERCIDIN TRIPHOSPHATE], the half-inhibitory concentration (IC50) in assay [16] is 93000 nM.

In the case of `Nc1ncnc2c1c(-c1cccs1)cn2[C@@H]1O[C@H](COP(=O)(O)OP(=O)(O)OP(=O)(O)O)[C@@H](O)[C@H]1O`, the IC50 in assay [16] turned out to be 54000 nM.

For the compound `Nc1nc(Cl)nc2c1ncn2[C@@H]1O[C@H](CO)[C@@H](O)[C@@H]1F` [CLOFARABINE], the 50% growth inhibitory concentration (GI50) is 86 nM in the assay with A549; 40 nM in the assay on NCI-H23; 125 nM in the assay with DU-145; 63 nM with PC-3 [1]; 106 nM in the assay on HCT-116 [2]; 180 nM in the assay with HCT-15. Moreover, the values for the concentration for 50% growth inhibition (GI50) (in assay [3]; in the assay on BT-549 [4]; in the assay with MT4) were 1240 nM, 65 nM and 51 nM, respectively.
